Reference: ChEMBL document CHEMBL1148736, “N-Acylthiadiazolines, a new class of liver X receptor agonists with selectivity for LXRbeta” (J Med Chem, 2007)
Active and inactive are the calls of the source. No cut-off for these calls is given here.

Tests used:
Liver = assay: Effect on ABCA1 gene expression in C57BL/6 mouse liver; format: functional, tissue-based
Outline: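 Male C57BL/6 mice, 10 weeks old, chow-fed, gavaged daily with vehicle or compound (20–200 mpk) for 3 days. Fasted overnight before the last dose; killed 3 h later. Tissue RNA analysed by TaqMan qRT-PCR.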

[1] = target: T1, Oxysterols receptor LXR-beta (Homo sapiens) (UniProt P55055); assay: Displacement of [3H]T-0901317 from GAL-linked human LXRbeta expressed in THP1 cells at 20 uM by SPA relative to GW-3965; format: cell-based; conditions: THP-1
T1 sequence (whole entry): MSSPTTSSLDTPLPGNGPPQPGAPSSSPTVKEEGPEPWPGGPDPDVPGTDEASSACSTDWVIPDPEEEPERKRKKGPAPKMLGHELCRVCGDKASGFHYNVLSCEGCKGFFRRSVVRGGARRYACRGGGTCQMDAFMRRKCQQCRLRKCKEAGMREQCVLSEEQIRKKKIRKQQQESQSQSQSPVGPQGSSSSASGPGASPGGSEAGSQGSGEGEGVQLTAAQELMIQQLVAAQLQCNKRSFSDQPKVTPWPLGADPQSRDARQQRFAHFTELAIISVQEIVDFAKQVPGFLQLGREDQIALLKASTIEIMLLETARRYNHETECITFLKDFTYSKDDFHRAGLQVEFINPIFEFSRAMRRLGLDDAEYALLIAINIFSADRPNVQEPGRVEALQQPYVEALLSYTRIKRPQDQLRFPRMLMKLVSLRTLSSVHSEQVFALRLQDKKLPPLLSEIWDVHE
Outline: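 Scintillation proximity displacement with His-tagged hLXRα or hLXRβ LBD (200 ng/well) and 30 nM [3H]T0901317. Beads 0.2 mg/well in phosphate buffer with EDTA, NaCl, DTT, CHAPS, 10% glycerol. 12-point curves from 20 µM; shaken 3 h at room temperature. No-competitor wells = 100% binding; nonspecific binding without protein. Efficacy = maximal displacement relative to reference dual agonist.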

[2] = target: T2, Oxysterols receptor LXR-alpha (Homo sapiens, UniProt Q13133); assay: Agonist activity at GAL-linked human LXRalpha expressed in THP1 cells assessed as stimulation of coactivator recruitment by FRET assay; format: functional
T2 sequence (Q13133 whole entry): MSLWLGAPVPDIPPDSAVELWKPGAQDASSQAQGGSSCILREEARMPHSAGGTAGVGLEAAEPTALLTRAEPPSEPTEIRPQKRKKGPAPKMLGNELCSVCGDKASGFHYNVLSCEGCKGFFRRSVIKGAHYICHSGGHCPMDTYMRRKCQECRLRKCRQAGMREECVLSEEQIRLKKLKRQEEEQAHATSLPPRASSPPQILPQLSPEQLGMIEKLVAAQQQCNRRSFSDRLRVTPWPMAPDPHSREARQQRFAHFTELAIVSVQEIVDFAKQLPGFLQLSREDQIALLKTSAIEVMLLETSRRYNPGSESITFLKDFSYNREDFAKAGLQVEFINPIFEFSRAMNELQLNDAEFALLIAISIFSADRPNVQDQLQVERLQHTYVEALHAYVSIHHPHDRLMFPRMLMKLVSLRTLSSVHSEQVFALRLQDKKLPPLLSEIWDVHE
Outline: (§1)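 Cell-free TR-FRET coactivator recruitment: 20 nM His-tagged hLXRα or hLXRβ, 300 nM biotinylated SRC-1 peptide, Eu-anti-His antibody, APC-streptavidin. 12-point curves from 20 µM; 1 h at 37 °C. Duplicate. %E = maximal coactivator recruitment relative to reference dual agonist in same experiment.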

[3] = target: T3, Oxysterols receptor LXR-alpha (Homo sapiens) (UniProt Q13133); assay: Agonist activity at GAL-linked human LXRalpha expressed in THP1 cells assessed as stimulation of co-activator recruitment by FRET assay relative to GW-3965; format: functional; outline: as §1
T3 sequence (whole entry): T2 sequence (Q13133 whole entry)

THP-1 [4] = assay: Increase in ABCA1 gene expression in THP1 cells at 1 uM relative to GW-3965; format: functional, Homo sapiens
Outline: (§2)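 THP-1 cells differentiated with 40 ng/mL PMA for 1 day, then switched to RPMI with 2% lipoprotein-deficient FBS. Compound added 6 h later at 1 or 10 µM in DMSO, incubated 24 h. ABCA1 mRNA by one-step TaqMan qRT-PCR, triplicate, multiplexed with 36B4; fold induction vs DMSO, expressed relative to reference dual agonist.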

THP-1 [5] = assay: Increase in ABCA1 gene expression in THP1 cells at 10 uM relative to GW-3965; format: functional, Homo sapiens; outline: as §2
HepG2 = assay: Increase in FAS gene expression in HepG2 cells at 1 uM relative to GW-3965; format: functional, Homo sapiens
Macrophage = assay: Induction of APO-AI-dependent cholesterol efflux in mouse macrophages; format: functional, cell-based
Outline: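 Peritoneal macrophages labelled 24 h with [3H]cholesterol (1.0 µCi/mL) plus ACAT inhibitor 58-035 (2 µg/mL), with compound. Then 2–4 h equilibration in label-free medium with compound. Efflux for 4 h into DMEM/0.2% BSA with or without apoAI (15 µg/mL). apoAI-dependent efflux = medium radioactivity as % of total cell plus medium. Triplicate.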

[6] = target: Retinoid X receptor (Homo sapiens) (UniProt P28702+P48443+P19793); assay: Activity at RXR by cell based assay
Retinoid X receptor (Homo sapiens), sequence (P19793 whole entry, looked up): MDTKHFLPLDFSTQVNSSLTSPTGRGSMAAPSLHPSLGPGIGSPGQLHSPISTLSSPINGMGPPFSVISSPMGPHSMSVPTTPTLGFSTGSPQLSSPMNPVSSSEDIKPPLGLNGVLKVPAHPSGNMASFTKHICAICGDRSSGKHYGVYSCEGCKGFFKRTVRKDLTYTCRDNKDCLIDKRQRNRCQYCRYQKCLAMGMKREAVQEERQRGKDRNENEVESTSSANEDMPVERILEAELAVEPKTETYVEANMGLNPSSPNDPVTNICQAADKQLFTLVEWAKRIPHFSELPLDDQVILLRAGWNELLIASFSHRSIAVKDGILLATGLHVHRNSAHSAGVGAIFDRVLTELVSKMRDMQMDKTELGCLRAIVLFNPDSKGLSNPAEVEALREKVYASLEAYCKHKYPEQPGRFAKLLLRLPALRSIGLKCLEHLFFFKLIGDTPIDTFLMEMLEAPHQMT
Retinoid X receptor (Homo sapiens), sequence (P28702 whole entry, looked up): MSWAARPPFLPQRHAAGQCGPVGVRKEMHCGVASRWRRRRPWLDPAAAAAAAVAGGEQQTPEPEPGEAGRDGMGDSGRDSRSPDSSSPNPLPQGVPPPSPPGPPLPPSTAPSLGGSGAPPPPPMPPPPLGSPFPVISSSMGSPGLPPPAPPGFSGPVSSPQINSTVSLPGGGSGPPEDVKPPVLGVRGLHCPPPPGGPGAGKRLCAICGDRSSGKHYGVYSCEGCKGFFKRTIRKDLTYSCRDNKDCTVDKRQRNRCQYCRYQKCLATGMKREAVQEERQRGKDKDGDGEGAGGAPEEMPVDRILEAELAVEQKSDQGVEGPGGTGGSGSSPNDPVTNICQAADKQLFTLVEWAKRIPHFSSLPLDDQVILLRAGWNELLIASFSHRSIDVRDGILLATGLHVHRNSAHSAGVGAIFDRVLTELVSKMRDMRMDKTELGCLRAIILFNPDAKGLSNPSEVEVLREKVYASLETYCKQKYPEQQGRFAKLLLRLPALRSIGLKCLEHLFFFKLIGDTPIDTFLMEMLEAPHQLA
Retinoid X receptor (Homo sapiens), sequence (P48443 whole entry, looked up): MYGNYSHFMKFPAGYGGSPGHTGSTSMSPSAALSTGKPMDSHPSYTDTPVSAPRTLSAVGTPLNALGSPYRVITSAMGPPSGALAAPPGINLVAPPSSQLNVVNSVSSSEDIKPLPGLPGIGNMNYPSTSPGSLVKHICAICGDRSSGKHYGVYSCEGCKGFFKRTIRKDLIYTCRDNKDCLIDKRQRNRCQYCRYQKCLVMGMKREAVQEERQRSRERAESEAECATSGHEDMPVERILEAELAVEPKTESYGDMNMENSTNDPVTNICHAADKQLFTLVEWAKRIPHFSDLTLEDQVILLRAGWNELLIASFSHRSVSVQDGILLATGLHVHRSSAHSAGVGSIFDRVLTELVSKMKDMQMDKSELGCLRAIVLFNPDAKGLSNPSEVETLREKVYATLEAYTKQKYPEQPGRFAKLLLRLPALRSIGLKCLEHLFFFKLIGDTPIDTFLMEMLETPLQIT

[7] = target: Peroxisome proliferator-activated receptor (Homo sapiens) (UniProt P37231+Q07869+Q03181); assay: Activity at PPAR by cell based assay
[8] = target: T4, Nuclear receptor subfamily 1 group I member 2 (Homo sapiens, UniProt O75469); assay: Activity at PXR by cell based assay; format: functional
T4 sequence (O75469 whole entry): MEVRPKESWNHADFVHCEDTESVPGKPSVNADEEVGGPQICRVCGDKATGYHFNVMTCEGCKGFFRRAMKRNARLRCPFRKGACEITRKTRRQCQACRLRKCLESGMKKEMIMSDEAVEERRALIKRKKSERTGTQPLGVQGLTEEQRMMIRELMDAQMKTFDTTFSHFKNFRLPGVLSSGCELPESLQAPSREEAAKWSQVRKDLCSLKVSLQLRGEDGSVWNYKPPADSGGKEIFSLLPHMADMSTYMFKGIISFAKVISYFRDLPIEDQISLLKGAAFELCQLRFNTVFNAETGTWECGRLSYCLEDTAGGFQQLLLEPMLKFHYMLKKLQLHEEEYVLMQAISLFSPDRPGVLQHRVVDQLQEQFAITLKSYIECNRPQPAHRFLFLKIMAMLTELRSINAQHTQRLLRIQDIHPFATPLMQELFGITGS

[9] = Clearance in C57BL/6 mouse at 5 mg/kg, iv; format: ADME, organism-based; parameters: dose 5 mg/kg, route intravenous; conditions: in vivo
Outline: (§3)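 Mouse PK study, IV and PO; compound formulated at 2.5 mg/mL in PEG300/Tween 80 (4:1). IV dose 5 mpk (AUC, Cmax, clearance, Vss); oral dose 20 mpk (AUC, Cmax, bioavailability, t1/2).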

[10] = Cmax in C57BL/6 mouse at 20 mg/kg, po; format: ADME, organism-based; parameters: dose 20 mg/kg, route oral; conditions: in vivo; outline: as §3

- Efficacy [1]: 100%
- EC50 [2]: 2.3 µM
- Efficacy [3]: 42%
- Activity [6]: inactive
- Activity [7]: inactive
- Activity [8]: Not Active
- clearance [9]: 12.2 mL/min/kg
- Cmax [10]: 4.9 µM
Compound: COc1cccc(C2SC(c3ccc(Cl)cc3)=NN2C(=O)c2c(F)cc(F)cc2F)c1OC (racemic)
- Activity (Liver): inactive
- Activity (THP-1 [4]): 34%
- Activity (THP-1 [5]): 59%
- Activity (HepG2): 10%
- Activity (Macrophage): Active
